Measurements: ChEMBL document CHEMBL3865805, “Discovery and antiplatelet activity of a selective PI3Kβ inhibitor (MIPS-9922)” (Eur J Med Chem, 2016)
Values after ≈ are worked out from the molar mass of the structure shown. Active and inactive are the calls of the source. The rule behind the calls is not given here.

Key:
[1] = Clearance in rat by LC-MS analysis relative to hepatic blood flow; format: ADME, Liver; settings: in vivo
[2] = target: T1, Phosphatidylinositol 4,5-bisphosphate 3-kinase catalytic subunit beta isoform (Homo sapiens, UniProt P42338); assay: Inhibition of PI3Kbeta in human washed platelets assessed as suppression of ADP-induced platelet aggregation preincubated for 5 mins followed by ADP stimulation after 10 mins by light transmission aggregometric analysis
T1 sequence (P42338 whole entry, looked up, canonical isoform): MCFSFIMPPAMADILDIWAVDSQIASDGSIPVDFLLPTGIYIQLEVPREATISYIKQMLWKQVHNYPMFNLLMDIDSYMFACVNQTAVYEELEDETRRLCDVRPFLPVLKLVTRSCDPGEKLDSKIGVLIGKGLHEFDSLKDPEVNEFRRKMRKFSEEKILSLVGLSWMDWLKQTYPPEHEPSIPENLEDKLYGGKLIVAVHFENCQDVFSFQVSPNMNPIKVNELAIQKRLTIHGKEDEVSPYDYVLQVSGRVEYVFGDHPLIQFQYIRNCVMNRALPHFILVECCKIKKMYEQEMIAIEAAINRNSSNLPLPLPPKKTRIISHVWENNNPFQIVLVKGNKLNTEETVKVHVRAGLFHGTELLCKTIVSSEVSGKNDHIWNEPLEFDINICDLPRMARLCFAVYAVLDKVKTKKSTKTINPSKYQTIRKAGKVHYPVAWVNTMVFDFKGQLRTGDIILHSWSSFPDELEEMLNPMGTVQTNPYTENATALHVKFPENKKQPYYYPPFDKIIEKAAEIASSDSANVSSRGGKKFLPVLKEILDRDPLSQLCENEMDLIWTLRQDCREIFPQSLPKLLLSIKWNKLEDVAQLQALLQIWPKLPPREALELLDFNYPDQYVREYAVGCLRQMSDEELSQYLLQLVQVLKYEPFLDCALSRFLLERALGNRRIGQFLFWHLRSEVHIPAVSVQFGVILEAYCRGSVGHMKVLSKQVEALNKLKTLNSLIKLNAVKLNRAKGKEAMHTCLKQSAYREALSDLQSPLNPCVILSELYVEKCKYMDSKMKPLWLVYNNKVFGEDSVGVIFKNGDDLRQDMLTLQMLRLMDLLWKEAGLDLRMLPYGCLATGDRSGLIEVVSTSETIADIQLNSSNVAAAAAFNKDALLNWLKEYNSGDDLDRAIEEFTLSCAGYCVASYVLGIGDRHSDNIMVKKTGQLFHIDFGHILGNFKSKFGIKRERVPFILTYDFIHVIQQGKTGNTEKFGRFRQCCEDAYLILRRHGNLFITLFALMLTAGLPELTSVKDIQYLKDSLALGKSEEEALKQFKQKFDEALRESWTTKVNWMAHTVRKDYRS
In short: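 Washed human platelets in a conventional aggregometer. Aggregation induced by ADP; IC50 taken from the dose-response curve.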

[3] = target: T1, Phosphatidylinositol 4,5-bisphosphate 3-kinase catalytic subunit beta isoform; assay: Inhibition of PI3Kbeta in human washed platelets assessed as suppression of ADP-induced platelet aggregation at 0.5 uM preincubated for 5 mins followed by 25 uM ADP stimulation after 10 mins by light transmission aggregometric analysis
In short: (§1)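 Washed human platelets in an aggregometer. Inhibitor at 0.5 µM. Aggregation induced by 5, 10 or 25 µM ADP; percent inhibition read.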

Rattus norvegicus = assay: Toxicity in Sprague-Dawley rat at 20 mg/kg, po administered via gavage or 3 mg/kg, iv; format: organism-based; settings: in vivo
[4] = target: T1, Phosphatidylinositol 4,5-bisphosphate 3-kinase catalytic subunit beta isoform; assay: Inhibition of PI3Kbeta in human washed platelets assessed as suppression of ADP-induced integrin alpha2bbeta3 activation preincubated for 5 mins followed by ADP stimulation after 10 mins by OG-FNG-based FACS analysis
In short: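 Washed human platelets stimulated with ADP (5 µM). Integrin αIIbβ3 activation read as Oregon-Green fibrinogen binding by flow cytometry. DMSO 0.25% control set as 100%. n = 3, mean ± SEM. t test against 0.001 µM drug.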

[5] = target: T1, Phosphatidylinositol 4,5-bisphosphate 3-kinase catalytic subunit beta isoform; assay: Inhibition of PI3Kbeta in human washed platelets assessed as suppression of ADP-induced platelet aggregation at 0.5 uM preincubated for 5 mins followed by 5 to 10 uM ADP stimulation after 10 mins by light transmission aggregometric analysis; in short: as §1
[6] = Volume of distribution at steady state in Sprague-Dawley rat at 3 mg/kg, iv by LC-MS analysis; format: ADME, organism-based; settings: in vivo, read-out: Vdss
In short: (§2)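 Sprague Dawley rats, n=2 per route. Single dose: 3 mg/kg intravenous or 20 mg/kg oral. Plasma concentration followed over time. Half-life, volume of distribution, clearance, Tmax and oral bioavailability derived from the plasma concentration-time profiles.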

Mus musculus [7] = assay: Antithrombosis activity in C57BL/6 mouse model of electrolytic injury induced occlusive thrombus formation assessed as prevention of arterial thrombi formation by measuring effect on rate of carotid artery blood flow at 2.5 mg/kg, iv administered through bolus prior to electrolytic injury; format: functional, organism-based
In short: (§3)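 Electrolytic injury to the mouse carotid artery; 2.5 mg/kg given iv in saline (n = 8) against saline control (n = 8). Carotid blood flow (ml/min per 100 g body weight) monitored after injury, and flow volume taken as area under the curve over the 60-min period; mean ± S.E.M.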

[8] = Distribution constant, logD of compound at pH 7.4; format: physicochemical; settings: buffer
Mus musculus [9] = assay: Toxicity in C57BL/6 mouse model of electrolytic injury induced occlusive thrombus formation assessed as increase in tail bleeding time at 2.5 mg/kg, iv bolus administration; format: organism-based; settings: in vivo
In short: (§4)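 Mouse tail bleeding assay after 2.5 mg/kg iv (n = 8) against vehicle, 0.01% DMSO (n = 8). Tail bleeding time recorded; blood loss quantified as absorbance of haemoglobin at 575 nm.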

albumin = albumin (Homo sapiens, UniProt P02768); assay: Protein binding to human serum albumin by HPLC analysis; format: ADME; settings: read-out: PB (converted)
Chain of albumin (P02768 whole entry): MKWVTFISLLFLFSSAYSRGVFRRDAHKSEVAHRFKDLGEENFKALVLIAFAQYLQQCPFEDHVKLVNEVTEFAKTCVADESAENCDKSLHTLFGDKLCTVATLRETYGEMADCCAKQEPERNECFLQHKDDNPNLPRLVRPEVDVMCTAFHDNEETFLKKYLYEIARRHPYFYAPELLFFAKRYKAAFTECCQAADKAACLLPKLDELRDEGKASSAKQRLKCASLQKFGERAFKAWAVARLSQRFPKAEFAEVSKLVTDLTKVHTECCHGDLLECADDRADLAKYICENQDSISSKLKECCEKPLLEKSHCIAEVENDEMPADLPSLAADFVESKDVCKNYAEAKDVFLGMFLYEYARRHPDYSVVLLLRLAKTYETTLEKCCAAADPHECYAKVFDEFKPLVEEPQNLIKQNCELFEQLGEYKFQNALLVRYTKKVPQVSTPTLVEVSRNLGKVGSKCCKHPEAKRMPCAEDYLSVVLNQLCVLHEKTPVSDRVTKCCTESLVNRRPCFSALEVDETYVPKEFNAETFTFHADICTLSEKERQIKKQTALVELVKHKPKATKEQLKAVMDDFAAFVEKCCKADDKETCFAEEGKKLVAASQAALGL

[10] = Drug excretion in iv dosed rat urine by LC-MS analysis; format: ADME, organism-based; settings: read-out: Drug excretion
[11] = Apparent oral bioavailability in Sprague-Dawley rat at 20 mg/kg administered via gavage by LC-MS analysis; format: ADME, organism-based; settings: in vivo, read-out: Fapp; in short: as §2
[12] = Effect on platelet translocation in human washed platelets at 0.1 to 5 uM; format: ADME, cell-based
Mus musculus [13] = assay: Antithrombosis activity in C57BL/6 mouse model of electrolytic injury induced occlusive thrombus formation assessed as prevention of arterial thrombi formation by measuring effect on carotid artery blood flow volume at 2.5 mg/kg, iv administered through bolus prior to electrolytic injury measured after 60 mins; format: functional, organism-based; in short: as §3
[14] = Intrinsic clearance in rat liver microsomes at 1 uM after 60 mins in presence of NADPH by UPLC-MS analysis; format: ADME; settings: read-out: CLH
Platelet = assay: Antiplatelet activity against human washed platelets assessed as reduction in shear-induced stationary platelet adhesion to vWF matrix preincubated for 5 mins followed by blood perfusion after 4 mins; format: functional, cell-based
In short: (§5)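 Human whole blood, anticoagulated, perfused over a vWf matrix at 1800 s^-1 for 4 min; stationary platelet adhesion scored. Vehicle DMSO 0.25% taken as 100%. Drug tested up to 5 µM. t test against 0.1 µM drug.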

[15] = Tmax in Sprague-Dawley rat at 20 mg/kg, po via gavage by LC-MS analysis; format: ADME, organism-based; settings: in vivo; in short: as §2
[16] = Aqueous solubility of compound at pH 6.5 by turbidimetric solubility assay; format: physicochemical; settings: buffer
[17] = Blood clearance in rat by LC-MS analysis; format: ADME, tissue-based; settings: whole blood
[18] = target: T1, Phosphatidylinositol 4,5-bisphosphate 3-kinase catalytic subunit beta isoform; assay: Inhibition of PI3Kbeta in human platelet-rich plasma assessed as suppression of ADP-induced platelet aggregation preincubated for 5 mins followed by ADP stimulation after 10 mins by light transmission aggregometric analysis
In short: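 Human platelet-rich plasma stimulated with ADP; aggregation measured over a concentration range of inhibitor, and IC50 taken from the dose-response curve.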

[19] = Aqueous solubility of compound at pH 2 by turbidimetric solubility assay; format: physicochemical; settings: buffer
[20] = Stability in Sprague-Dawley rat plasma at […] after 4 hrs by UPLC-MS analysis; format: ADME, cell-free
[21] = Aqueous solubility of compound in saline; format: physicochemical; settings: buffer
Mus musculus [22] = assay: Toxicity in C57BL/6 mouse model of electrolytic injury induced occlusive thrombus formation assessed as excessive blood loss at 2.5 mg/kg, iv bolus administration; format: organism-based; settings: in vivo; in short: as §4
[23] = Intrinsic clearance in human liver microsomes at 1 uM after 60 mins in presence of NADPH by UPLC-MS analysis; format: ADME; settings: read-out: CLH
[24] = Effect on platelet tethering in human washed platelets at 0.1 to 5 uM; format: ADME, cell-based
[25] = target: T2, Proteinase-activated receptor 1 (Homo sapiens) (UniProt P25116); assay: Inhibition of PAR1 in human washed platelets assessed as suppression of TRAP-induced integrin alpha2bbeta3 activation preincubated for 5 mins followed by TRAP stimulation after 10 mins by OG-FNG-based FACS analysis
T2 sequence (whole entry): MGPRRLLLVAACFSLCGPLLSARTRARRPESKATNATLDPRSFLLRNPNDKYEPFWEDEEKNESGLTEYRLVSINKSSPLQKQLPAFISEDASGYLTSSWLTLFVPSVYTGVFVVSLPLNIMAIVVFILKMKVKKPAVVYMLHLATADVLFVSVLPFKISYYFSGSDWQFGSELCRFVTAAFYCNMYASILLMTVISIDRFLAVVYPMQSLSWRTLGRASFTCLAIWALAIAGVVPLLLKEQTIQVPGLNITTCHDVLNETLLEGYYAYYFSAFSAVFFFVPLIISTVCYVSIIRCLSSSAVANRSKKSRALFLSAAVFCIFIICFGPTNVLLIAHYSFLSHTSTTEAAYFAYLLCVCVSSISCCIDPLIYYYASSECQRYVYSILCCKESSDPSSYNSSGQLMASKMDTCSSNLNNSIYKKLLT
In short: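 Washed human platelets stimulated with TRAP at 0.5–1 µM, chosen by donor response. αIIbβ3 activation read as Oregon-Green fibrinogen binding by flow cytometry. DMSO 0.25% control set as 100%. n = 4-7, mean ± SEM.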

[26] = Antiplatelet activity against human washed platelets assessed as shear-induced stationary platelet adhesion to vWF matrix at 1 to 5 uM preincubated for 5 mins followed by blood perfusion after 4 mins relative to control; format: functional; in short: as §5
[27] = Plasma clearance in Sprague-Dawley rat at 3 mg/kg, iv by LC-MS analysis; format: ADME, organism-based; in short: as §2
[28] = Apparent half life in Sprague-Dawley rat at 3 mg/kg, iv by LC-MS analysis; format: ADME, organism-based; settings: in vivo, read-out: t1/2(app); in short: as §2
[29] = Distribution constant, logD of compound at pH 3; format: physicochemical; settings: buffer

SMILES: N[C@@H](Cc1ccccc1)C(=O)N1CCN(c2nc(N3CCOCC3)nc(-n3c(C(F)F)nc4ccccc43)n2)CC1
- CL [1]: 60%
- inhibition [2]: Dose-dependent effect
- inhibition [3]: 15%
- Activity (Rattus norvegicus): Non-Toxic
- inhibition [4]: Dose-dependent effect
- inhibition [5]: Active
- Vd [6]: 8.6 L/kg
- Activity (Mus musculus [7]): Active
- logD [8]: 3.7
- Activity (Mus musculus [9]): Non-Toxic
- fraction unbound (albumin): 0.03
- dose excreted [10]: < 0.1%
- bioavailability [11]: 26%
- Activity [12]: Non-Toxic
- Activity (Mus musculus [13]): Active
- microsomal CLint at 1 µM [14]: 43 µL/min/mg
- inhibition (Platelet): Dose-dependent effect
- Tmax [15]: 1 to 4 h
- solubility kinetic [16]: 6.3 to 12.5 µg/mL (≈ 11.2 to 22.2 µM)
- clearance [17]: 39 mL/min/kg
- inhibition [18]: Dose-dependent effect
- solubility kinetic [19]: > 100 µg/mL
- Stability [20]: Stable
- solubility [21]: Soluble
- Activity (Mus musculus [22]): Non-Toxic
- microsomal CLint at 1 µM [23]: 22 µL/min/mg
- Activity [24]: Non-Toxic
- inhibition [25]: Dose-dependent effect
- inhibition (INH) [26]: <=60%
- clearance [27]: 67 mL/min/kg
- half-life [28]: 2.8 to 3 h
- logD [29]: 3
